Source: PubChem BioAssay AID624204 (Sanford-Burnham Center for Chemical Genomics, 2012)
In all, about 360,000 compounds went through this assay and about 770 (0.21%) were called active.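 How the source made its calls: active means inhibition at least 30% at 10 µM, raw YFP signal under a set limit, fluorescence ratio 0.5 to 1.5; inactive means the rest.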 What follows is part of a selection rich in actives, with near analogues and random picks from the rest.

Molecular target: Sentrin-specific protease 1 (Homo sapiens) (UniProt Q9P0U3)
Sequence (Q9P0U3 419-644 limits assumed): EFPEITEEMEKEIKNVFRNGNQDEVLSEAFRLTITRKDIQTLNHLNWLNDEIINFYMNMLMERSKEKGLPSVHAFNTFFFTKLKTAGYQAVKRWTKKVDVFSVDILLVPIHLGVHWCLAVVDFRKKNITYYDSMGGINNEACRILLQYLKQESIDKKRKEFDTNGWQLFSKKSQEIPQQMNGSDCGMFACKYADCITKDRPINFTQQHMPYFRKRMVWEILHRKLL
Test: human SENP1 catalytic domain inhibitors, primary screen, biochemical, FRET, uHTS (AID 624204);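 further: 0% = enzyme with DMSO and 100% = no enzyme wells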
Conditions: recombinant SENP1 catalytic domain, CyPet-SUMO1-YPet FRET cleavage; at 10 µM; active compounds read high
Method in brief: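 Controls: no-enzyme wells low, DMSO-plus-enzyme wells high control. Test system: human recombinant His6-tagged SENP1 catalytic domain enzyme. Reagent: SFCypet-SUMO1-SFYpet FRET protein substrate, 25 nM final. Doses: one dose per compound, 10 µM, 0.5% DMSO. Detection: FRET, CFP and YFP emission. Timing: 50 min reaction at room temperature.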

| SMILES | inhibition |
| --- | --- |
| Cc1cccc(N(C(=O)Cc2cccs2)C(C(=O)NCc2ccco2)c2ccncc2)c1 (stereo unspecified) | -0.142% (inactive) |
| CCOC(=O)N(C)c1c(CC)nc2c(OCc3ccccc3C(=O)OC)cccn12 | 0.268% (inactive) |
| Cc1cc(C(=O)N/N=C/c2ccc(N3CCOCC3)cc2)c(C)o1 | 33.5% (active) |
| NC(=O)C1(Nc2ccc([N+](=O)[O-])cc2)CCCC1 | -1.76% (inactive) |
| O=C(CC1CCCCC1)Nc1c2c(nn1-c1ccc(F)cc1)CS(=O)(=O)C2 | -0.662% (inactive) |
| CC(C)c1ccc(S(=O)(=O)N2CCC3(CC2)OCCO3)cc1 | -0.675% (inactive) |
| CCN(C(=O)CSc1nnc2ccccn12)C1CCS(=O)(=O)C1 (stereo unspecified) | 0.95% (inactive) |
| O=C(OCC(=O)N1CCCCCC1)c1ccc(Br)c(S(=O)(=O)N2CCOCC2)c1 | 2.31% (inactive) |
| CC(=O)c1cccc(-c2cnc3c(NC=O)cc(-c4ccc(N5CCN(C)CC5)cc4)cn23)c1 | 28% (inactive) |
| O=C(NCc1cccnc1)c1ccccc1NC(=O)c1c(F)cccc1F | 3.29% (inactive) |
| CCOC(=O)[C@H]1[C@H]2COc3ccc(Cl)cc3[C@@H]2N2C(=O)c3cc(C)ccc3NC(=O)[C@@]12C | 1.07% (inactive) |
| Cc1ccc(NC(=O)COC(=O)CCc2nc3ccccc3n2-c2ccccc2)c(C)c1 | 0.304% (inactive) |
| COCCNc1nc2nonc2nc1N1CCCC1c1nccs1 (stereo unspecified) | -72.6% (inactive) |
| CC1(C(=O)NCc2ccccc2)CSCC(=O)N1CCCn1ccnc1 (stereo unspecified) | 0.15% (inactive) |
| CCOC(=O)N1CCC(O)(c2cc(C)c(C)cc2C)CC1 | 0.28% (inactive) |
| COC(=O)c1ccc(CNC(=O)C2CCC(=O)N(Cc3ccccn3)C2)cc1 (stereo unspecified) | 0.319% (inactive) |
| CCCS(=O)(=O)N1CCCC(C(=O)NCCN2CCCCC2C)C1 (stereo unspecified) | -23.8% (inactive) |
| Clc1cccc(Cc2c(-c3cccc(Cl)c3)nc3ccc(Cl)cn23)c1 | 18.5% (inactive) |
| CN1CCN(/N=C/c2ccc(-c3ccc([N+](=O)[O-])cc3)o2)CC1 | 58.4% (active) |

| SMILES | inhibition |
| --- | --- |
| CCOC(=O)C1CCN(c2ncnc3c2c(-c2ccccc2)cn3-c2ccc(C)cc2)CC1 | 47.1% (active) |
| O=C(NC1CCCCC1)C1CC(=O)N(CCc2ccccc2)C1 (stereo unspecified) | 1.46% (inactive) |
| COc1ccccc1C1=CC(=O)C[C@H](c2ccc(F)cc2)C1 | 3.3% (inactive) |
| CCOC(=O)c1cc2c(=O)n3ccccc3nc2n(CC(C)C)c1=NC(=O)c1c(-c2c(F)cccc2Cl)noc1C | -28.9% (inactive) |
| CC(C)=CCN1CCN(Cc2cc3ccccc3[nH]2)CC1CCO (stereo unspecified) | -16.2% (inactive) |
| Cn1cc(/C=C/C(=O)N2CCCC(C(=O)c3ccc(C(F)(F)F)cc3)C2)cn1 (stereo unspecified) | 0.414% (inactive) |
| O=C(Cc1ccc(Cl)cc1)NC(=S)Nc1ccccc1O | 0.309% (inactive) |
| CCOc1ncccc1C(=O)OCC(=O)Nc1cccc(S(=O)(=O)N2CCCCCC2)c1 | 2.06% (inactive) |
| CCn1nnnc1SCC(=O)c1ccc(C)cc1C | 1.48% (inactive) |
| Cc1ccc(N=C2NC(=O)c3cccc([N+](=O)[O-])c32)cc1 | 1.42% (inactive) |
| COc1ccc(OC)c(C2C3=C(N=c4s/c(=C\c5cccc(O)c5)c(=O)n42)c2ccccc2CC3)c1 (stereo unspecified) | 45.9% (active) |
| Fc1ccc(CNCc2ccc(Br)cc2)cc1 | 0.319% (inactive) |
| COc1ccc(N2C(=O)C3C(C2=O)C(C(=O)c2ccccc2)N2CCCC32)cc1 (stereo unspecified) | 40% (active) |
| CC1=CC2=NC(=O)/C(=C/c3coc4ccccc4c3=O)C(=N)N2O1 | -38.6% (inactive) |
| O=C(CCN1C(=O)c2ccccc2C1=O)NNC(=O)c1ccc(Cl)cc1Cl | 1.7% (inactive) |
| CC(C)(C)OC(=O)C[C@@H]1C/C=C\C[C@@H](CC(=O)N[C@@H](CO)Cc2ccccc2)C(=O)N2CCC[C@H]2COC1=O | 1.24% (inactive) |
| O=C(CCn1nnc2ccccc2c1=O)N[C@@H](Cc1c[nH]c2ccccc12)C(=O)O | 0.24% (inactive) |
| NS(=O)(=O)c1ccc(NC(=O)COC(=O)c2c3c(nc4ccccc24)/C(=C\c2ccc4c(c2)OCO4)CCC3)cc1 | -24.4% (inactive) |
| O=C(N/N=C/c1ccc(Br)o1)c1cncc(Br)c1 | 0.704% (inactive) |

| SMILES | inhibition |
| --- | --- |
| CCCn1c(=O)c2ccccc2n2c(SCC(=O)/C(C#N)=C(\C)N)nnc12 | -2.1% (inactive) |
| CC(=O)Nc1ccc(Sc2ccccc2C(=O)N2CCCC2)cn1 | 0.55% (inactive) |
| N/C(=N\OC(=O)c1ccc2c(c1)OCO2)c1ccc(Br)cc1 | 2.72% (inactive) |
| CC(=O)N1CCOc2ccc(S(=O)(=O)N3CCN(c4cccc(C(F)(F)F)c4)CC3)cc21 | 2.33% (inactive) |
| Cc1ccc(S(=O)(=O)NC2CCCCCC2)cc1C(N)=O | 1.4% (inactive) |
| Cn1c(-c2sccc2OCc2cccc(C(F)(F)F)c2)n[nH]c1=S | 2.98% (inactive) |
| CCNc1nc(N)nc(-c2cc(Cl)ccc2OC)n1 | 0.684% (inactive) |
| CCCC(=O)N1CCC(CCC(=O)NC2CC2)CC1 | 2.3% (inactive) |
| O=C(c1cccs1)N(Cc1cc2ccccc2[nH]c1=O)CC1CCCO1 (stereo unspecified) | 0.621% (inactive) |
| COc1cc(Br)cc(/C=N/c2ncn[nH]2)c1O | 10.2% (inactive) |
| Cc1ccc(Nc2ccccc2N)cc1 | 54.5% (active) |
| COc1ccc2c(c1)c(=O)c(C(=O)c1ccc(Cl)cc1)cn2CC(=O)Nc1ccc(F)cc1 | -1.49% (inactive) |
| Cn1c(N)cc(=O)n(C)c1=S | -0.927% (inactive) |
| C[C@@H]1C[C@@H]2O[C@H]2/C=C\C=C\C(=O)Cc2c(Cl)c(O)cc(O)c2C(=O)O1 | -2.26% (inactive) |
| CC(C)(C)c1cc(NC(=O)NN2CCOCC2)nn1-c1c(Cl)cc(Cl)cc1Cl | 2.79% (inactive) |
| CCOC(=O)C1CCN(Cc2ccc(-c3ccccc3)cc2)CC1 | -0.00995% (inactive) |
| O=C1CCC[C@@H]2CC(N3CCCCC3)C[C@@H]3CCN1[C@H]23 (stereo partly specified) | -1.06% (inactive) |
| O=C1C=C(c2cccc(Cl)c2O)C[C@@H](c2ccc(F)cc2)C1 | 54.2% (active) |
